KCNQ1 block – human KCNQ1 channel inhibition | P51787 | CHO-K1 KCNQ1, FluxOR thallium flux fluorescence; active compounds read high | B-score at 10 µM | 310,000 compounds, 1.3% hits | AID 2642;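 active means compounds whose thallium flux B-score, printed positive for inhibition, exceeds three library SD while starting fluorescence stays within three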;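 further: channel opened by potassium depolarization with thallium stimulus after 20 min compound exposure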
KCNK3 block – human KCNK3 channel inhibition, primary screen; O14649; CHO-KCNK3 thallium flux, FluxOR fluorescence; active compounds read low; B-score at 10 µM; 340,000 compounds, 0.84% hits;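 active means B-score under library mean minus 4 SD, starting fluorescence ratio at most library mean plus 5 SD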;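 further: more negative B-score means stronger inhibition of thallium flux through KCNK3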
KCNK9 inh – blocks the human KCNK9 two-pore domain potassium channel; HEK293 KCNK9, FluxOR thallium flux fluorescence; active compounds read low; AID 488922; 310,000 compounds, 1.2% hits; B-score at 10 µM;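 active means ratio B-score over 3 SD below the library mean, with starting fluorescence within 5 SD of its mean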;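 further: negative B-score means less thallium flux so channel inhibition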
hERG protect – compounds protecting human hERG from proarrhythmic drug block; Q12809; CHO-hERG, FluxOR thallium flux, dofetilide IC70 present; activation (rescue from dofetilide block), less the hit threshold, % at 10 µM; 310,000 compounds, 0.51% hits; AID 1511;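 active means activation above the mean of controls blocked by dofetilide plus 5 SD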;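 further: thallium influx through hERG after potassium depolarization seen as dye fluorescence rise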
Target sequence (Q12809 whole entry, looked up): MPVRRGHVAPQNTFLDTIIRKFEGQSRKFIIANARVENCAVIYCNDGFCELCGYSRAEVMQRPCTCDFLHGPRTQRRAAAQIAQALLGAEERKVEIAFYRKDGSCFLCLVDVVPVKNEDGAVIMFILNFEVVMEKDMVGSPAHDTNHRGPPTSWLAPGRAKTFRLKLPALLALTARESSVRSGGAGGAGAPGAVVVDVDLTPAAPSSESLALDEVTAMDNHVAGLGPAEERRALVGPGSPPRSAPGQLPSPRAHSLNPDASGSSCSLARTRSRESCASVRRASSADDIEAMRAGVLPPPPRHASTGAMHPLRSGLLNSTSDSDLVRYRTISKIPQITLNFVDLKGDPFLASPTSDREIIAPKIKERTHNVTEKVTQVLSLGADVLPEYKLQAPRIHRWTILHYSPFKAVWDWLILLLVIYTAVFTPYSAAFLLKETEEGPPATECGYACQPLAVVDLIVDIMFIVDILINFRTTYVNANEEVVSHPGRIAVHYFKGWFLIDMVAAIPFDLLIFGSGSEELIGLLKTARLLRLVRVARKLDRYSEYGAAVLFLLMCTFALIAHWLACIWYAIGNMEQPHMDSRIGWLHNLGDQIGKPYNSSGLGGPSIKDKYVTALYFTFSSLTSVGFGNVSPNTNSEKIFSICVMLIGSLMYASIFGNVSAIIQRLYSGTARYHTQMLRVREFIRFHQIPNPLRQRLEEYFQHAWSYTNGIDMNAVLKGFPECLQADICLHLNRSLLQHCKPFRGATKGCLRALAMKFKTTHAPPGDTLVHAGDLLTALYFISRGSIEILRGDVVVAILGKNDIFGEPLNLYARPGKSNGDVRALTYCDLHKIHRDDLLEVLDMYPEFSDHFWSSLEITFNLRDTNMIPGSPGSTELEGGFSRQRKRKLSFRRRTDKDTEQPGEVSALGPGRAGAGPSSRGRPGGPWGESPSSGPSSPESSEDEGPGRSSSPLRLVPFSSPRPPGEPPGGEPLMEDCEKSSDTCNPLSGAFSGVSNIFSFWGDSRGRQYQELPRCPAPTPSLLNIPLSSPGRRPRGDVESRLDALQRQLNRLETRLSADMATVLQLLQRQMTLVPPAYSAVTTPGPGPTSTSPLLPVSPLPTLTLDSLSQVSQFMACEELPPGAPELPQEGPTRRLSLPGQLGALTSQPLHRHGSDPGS
Kir21 inh – blocks the mouse Kir2.1 inward-rectifier potassium channel; P35561; HEK293-Kir2.1, FluxOR thallium flux fluorescence; active compounds read low; B-score at 10 µM; 310,000 compounds, 0.85% hits; AID 1672;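 active means fluorescence ratio B-score at or below minus 3 SD of library scores, with starting-brightness B-score within 2 SD, cut at about -4.2 in these data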;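 further: channel flux triggered by added potassium and thallium sulfate stimulus; B-score of peak minus minimum fluorescence over baseline after thallium stimulus; more negative B-score means stronger Kir2.1 block with less thallium influx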
KCNQ1 act – human KCNQ1 channel potentiation or activation | 310,000 compounds, 0.35% hits | B-score at 10 µM | CHO-K1 KCNQ1, thallium flux FluxOR fluorescence; active compounds read high | P51787 | AID 2648;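 active means fluorescence ratio B-score, a plate-corrected score, at least three library SD, with initial intensity B-score within 5 SD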
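System: Stable KCNQ1 CHO-K1 line | Incubation: 90 min dye loading and 20 min compound exposure, both at room temperature | Measure: Ratio B score | Medium: Assay buffer for compound exposure, DMSO matched across wells | Compound dosing: Single-concentration screen | Probe or stimulus: K+/Tl+ depolarizing stimulus | Measured by: Kinetic FluxOR fluorescence, 10 s baseline plus 110 s post-stimulus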
KCNK9 inh conf – confirmation of human KCNK9 potassium channel inhibitors. inhibition, % at 10 µM. 4,900 compounds, 43% hits. shares compounds with KCNK9 inh. HEK293 KCNK9 cells, FluxOR thallium flux fluorescence;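 active means thallium signal inhibited by more than 5 SD of the compound-free buffer control wells, on both duplicate plates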;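 further: 0% = assay buffer control wells without compound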
Kir21 sel – selectivity of KCNK9 modulators against mouse Kir2.1. shares compounds with KCNK9 inh. inhibition, % at 10 µM. Kir2.1 cells, FluxOR thallium flux fluorescence. 4,900 compounds, 4% hits;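 active means thallium signal drop more than 5 SD beyond the mean of the no-compound control wells, seen in both duplicate plates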;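 further: signal is fluorescence rise after thallium addition divided by baseline fluorescence; plate controls were assay buffer only for no effect and full block by chlorpromazine control for full effect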
HEK293 Tl ctr – non-induced cell nonspecific activity of KCNK9 modulators. shares compounds with KCNK9 inh. inhibition, % at 10 µM. non-induced KCNK9-HEK293, FluxOR thallium flux. 4,900 compounds, 40% hits;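 active means thallium signal drop beyond 5 SD of the untreated control mean, on both duplicate plates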;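 further: plate controls were buffer only IC0 wells for no effect and SID17386958 at its maximal inhibitory level for full effect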
* = called active by the depositor; i = inactive; . = no result shown. This is a sample that favours compounds with a hit; in the whole collection about 3.7% have one here.

SMILES	KCNQ1 block	KCNK3 block	KCNK9 inh	hERG protect	Kir21 inh	KCNQ1 act	KCNK9 inh conf	Kir21 sel	HEK293 Tl ctr
CCOC(=O)CN1C(=O)CC(c2ccccc2)C1=O (configuration not stated)	i	i	i	-7	-0.09	i	.	.	.
Cc1ccc(S(=O)(=O)N2CCCCC2)cc1C(=O)N(C)CC(=O)Nc1ccc(Cl)c(C(F)(F)F)c1	i	i	i	-15	-0.22	i	.	.	.
C/C(=C\c1ccccc1)CN1CCN(c2ccccc2)CC1	i	i	i	-13	0.17	i	i	i	i
CCOC(=O)C1CCN(S(=O)(=O)c2ccc(C)cc2)CC1	i	i	i	-4	-0.05	i	.	.	.
Cc1cc(C)cc(C(=O)NCC(=O)OCC(=O)c2cc(C)n(CC(F)(F)F)c2C)c1	i	i	i	-11	-2.5	i	.	.	.
Cc1cccn2c(=O)c(/C=C(\C#N)C(=O)NCc3ccco3)c(N3CCCCCC3)nc12	i	i	i	-5	0.53	i	i	i	i
Cn1c(=O)c2c(SCc3ccccn3)nc(CC(C)(C)C)nc2n(C)c1=O	i	i	i	-19	0.46	i	i	i	i
CC(=O)Nc1ccc(NC(=O)C(C)OC(=O)CNS(=O)(=O)c2cccc(Cl)c2)cc1 (configuration not stated)	i	i	i	-13	-0.4	i	.	.	.
COc1ccccc1C(=O)C1CCCN(C(=O)CCc2ccccn2)C1 (configuration not stated)	i	i	i	-4	-1.5	i	.	.	.
Cc1ccc(C(=O)NCc2ccc(N3CCN(C(=O)OC(C)(C)C)CC3)cc2)cc1	i	i	i	-16	-0.82	i	i	i	i
CCCC[C@H]1COCCS(=O)(=O)N1Cc1ccc(Br)cc1	i	i	-8.3*	-6	-3.1	i	37%*	i	42%*
COc1cc(CCC(=O)OCC(=O)Nc2ccc(F)cc2F)cc(OC)c1OC	i	i	i	-2	-0.27	i	.	.	.
CC1Cc2nc(SCC(=O)Nc3ccc4c(c3)OCO4)n(CCc3ccccc3)c(=O)c2S1 (configuration not stated)	i	i	-12*	-10	-1.9	i	58%*	i	i
Oc1ccc2ccccc2c1CN1CCN(C/C=C/c2ccccc2)CC1	i	i	i	-9	1.9	i	i	i	i
COc1ccccc1N1CCN(CCN2C(=O)CC(=C3c4ccccc4-c4ccccc43)C2=O)CC1	i	.	i	-12	2.2	i	i	i	i
Cc1ccc(Cn2c(SCC(=O)N3CC(=O)Nc4ccccc43)nc3ccccc3c2=O)cc1	i	i	i	-2	-1.1	i	i	i	i
O=C(C1=C[C@H](c2ccc(C(F)(F)F)cc2)C[C@H](OCCCCO)O1)N1CCN(Cc2ccccc2)CC1	i	i	i	-11	-0.44	i	i	i	i
Cc1cc(Oc2nc3c(C)cccn3c(=O)c2/C=C(\C#N)S(=O)(=O)c2ccc(Cl)cc2)ccc1Cl	i	i	i	-8	0.29	i	.	.	.
O=C1c2ccccc2C(O)(c2ccccc2)N1C1CC1 (configuration not stated)	i	i	i	-9	-0.33	i	.	.	.
CCCC(Oc1ccc(Br)cc1)c1nc2c3cc(OC)c(OC)cc3nc(=S)n2[nH]1 (configuration not stated)	i	i	i	-14	0.67	i	i	i	i
Cc1cc(Oc2cnn(C(C)(C)C)c(=O)c2Cl)cc(C(C)C)c1	i	i	i	-21	-0.64	i	i	i	i
COc1ccc(C(=O)C2CCCN(C(=O)c3cccnc3OC)C2)c(C)c1 (configuration not stated)	i	i	i	-12	2.5	i	i	i	i
C=CCN([C@@H](CC(C)C)C(=O)OC)S(=O)(=O)N(CC=C)[C@@H](CC(C)C)C(=O)OC	.	i	.	.	.	.	.	.	.
N#Cc1ccc(COC(=O)CN2C(=O)NC3(CCCC3)C2=O)cc1	.	i	.	.	.	.	.	.	.
COc1ccccc1NC1=C(Cl)C(=O)N(C2CCCCC2)C1=O	i	i	-8.5*	-16	-0.42	i	58%*	i	29%*
SMILES	KCNQ1 block	KCNK3 block	KCNK9 inh	hERG protect	Kir21 inh	KCNQ1 act	KCNK9 inh conf	Kir21 sel	HEK293 Tl ctr
COc1ccc(NC(=O)C2CCN(S(=O)(=O)c3cccc4nonc34)CC2)cc1OC	i	i	i	-5	1	i	.	.	.
CN(C)C(CNc1ncnc2sc3c(c12)CCCC3)c1ccco1 (configuration not stated)	i	i	i	-5	1.4	i	i	i	i
Cn1c(SCC(=O)NCC2CCCO2)nnc1-c1ccc(Cl)cc1 (configuration not stated)	.	i	.	.	.	.	.	.	.
O=C(NNC(=S)NC(=O)c1ccc(Br)cc1)c1ccc([N+](=O)[O-])cc1	i	i	i	-11	0.05	i	.	.	.
O=C(CCCc1nc2ccccc2s1)NCc1ccccc1	i	i	i	-8	-0.11	i	.	.	.
Oc1cc(-c2ccccc2)c2ccccc2c1	8*	i	-11*	-17	-4.6*	i	49%*	i	34%*
CC1CCC(C(C)C)C(OC(=O)C[n+]2cccc(C(N)=O)c2)C1 (configuration not stated)	i	i	i	-6	1.9	i	.	.	.
Brc1ccc(CSc2nnc(-c3ccccn3)n2Cc2ccco2)cc1	i	i	-16*	-16	-2	i	44%*	i	41%*
Cc1ccc(-n2cc(CNCCc3cscn3)c(-c3ccc(F)cc3)n2)cc1	i	i	i	-21	-2.6	i	.	.	.
CN(C)C(C)(C)C#CCCCCC#CC(C)(C)N(C)C	.	i	.	.	.	.	.	.	.
CC1=C(C(=O)Nc2ccccc2C)C(c2ccc(C)o2)N2C(=O)CSC2=N1 (configuration not stated)	i	i	-8.3*	-6	-0.36	i	38%*	i	51%*
FC(F)(F)c1nnc(-c2ccccc2)nc1Oc1ccc(Cl)cc1Cl	11*	i	i	-9	-0.45	i	i	i	i

Bioassay records as filed in PubChem BioAssay.
